Values after ≈ are worked out from the molar mass of the structure shown.
Experiments:
[1] = Inhibition of gamma secretase in mouse Neuro2 cells expressing endogenous levels of amyloid precursor protein assessed as reduction in Abeta42 levels incubated for 18 hrs by sandwich ELISA; assay type: cell-based
Outline: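 IC50 as concentration reducing Aβ42 by 50%; mean of at least 2 determinations; mouse assay.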

Gamma-secretase = assay: Inhibition of gamma secretase in human SKNBE2 cells expressing human APP695 assessed as reduction in Abeta42 levels incubated for 18 hrs by sandwich ELISA
[2] = target: Gamma-secretase (Homo sapiens) (UniProt Q96BI3+Q9NZ42+Q8WW43+P49768+Q92542+P49810); assay: Inhibition of gamma secretase in human SKNBE2 cells expressing human APP695 assessed as increase in Abeta38 levels at 10 uM incubated for 18 hrs by sandwich ELISA; assay type: cell-based; set-up: scale not given: the % may be the effect or the level left
[3] = Drug concentration in mouse plasma at 30 mg/kg, po measured after 4 hrs by LC/MS/MS method; assay type: ADME, organism-based
Outline: (§1)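 Mice dosed orally at 30 mg/kg; plasma and brain sampled 4 h post-dose; compound quantified by qualified research LC–MS/MS; brain/plasma ratio at 4 h.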

[4] = Fraction of unbound in rat brain
[5] = Drug concentration in mouse brain at 30 mg/kg, po measured after 4 hrs by LC/MS/MS method; assay type: ADME, organism-based; conditions: read-out: Drug uptake; outline: as §1
Mus musculus [6] = assay: In vivo inhibition of gamma secretase in mouse increase in Abeta38 levels in brain at 30 mg/kg, po measured after 4 hrs relative to control; set-up: scale not given: the % may be the effect or the level left
Mus musculus [7] = assay: In vivo inhibition of gamma secretase in mouse assessed as assessed as reduction in Abeta42 levels in brain at 30 mg/kg, po measured after 4 hrs relative to control; assay type: functional
[8] = Free drug concentration in mouse brain; assay type: ADME, tissue-based; conditions: in vivo
Outline: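 Free brain concentration calculated as fu,b × total brain level (μM), mouse 30 mg/kg p.o., 4 h.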

[9] = Lipophilicity, log P of the compound; assay type: physicochemical; conditions: octanol/water
[10] = Kinetic solubility of the compound in pH 7.4 buffer; assay type: physicochemical; conditions: read-out: Kinetic_solubility
[11] = Metabolic stability in human liver microsomes assessed as compound metabolism at 1 uM incubated for 15 mins; assay type: ADME, Microsome; conditions: read-out: Drug metabolism
Outline: (§2)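 Compound at 1 μM incubated 15 min with human, mouse or dog liver microsomes; percent metabolized reported.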

Cytochrome P450 2D6 = Cytochrome P450 2D6 (Homo sapiens, UniProt P10635); assay: Inhibition of CYP2D6 (unknown origin); assay type: ADME
Cytochrome P450 2D6, sequence (P10635 whole entry): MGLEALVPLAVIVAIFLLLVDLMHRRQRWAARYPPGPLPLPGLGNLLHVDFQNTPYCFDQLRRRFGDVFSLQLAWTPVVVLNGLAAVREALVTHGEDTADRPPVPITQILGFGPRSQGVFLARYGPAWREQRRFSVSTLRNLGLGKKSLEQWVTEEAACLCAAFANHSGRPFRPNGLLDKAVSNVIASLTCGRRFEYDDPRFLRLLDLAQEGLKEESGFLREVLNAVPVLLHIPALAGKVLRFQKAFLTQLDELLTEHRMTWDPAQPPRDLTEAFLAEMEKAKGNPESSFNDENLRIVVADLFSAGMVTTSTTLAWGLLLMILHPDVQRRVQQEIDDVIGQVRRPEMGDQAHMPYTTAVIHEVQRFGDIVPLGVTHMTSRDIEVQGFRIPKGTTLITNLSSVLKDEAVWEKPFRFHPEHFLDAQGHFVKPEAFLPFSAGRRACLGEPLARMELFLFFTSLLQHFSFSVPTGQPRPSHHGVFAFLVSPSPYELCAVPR

Cytochrome P450 2C19 = Cytochrome P450 2C19 (Homo sapiens, UniProt P33261); assay: Inhibition of CYP2C19 (unknown origin); assay type: ADME
Cytochrome P450 2C19, sequence (P33261 whole entry): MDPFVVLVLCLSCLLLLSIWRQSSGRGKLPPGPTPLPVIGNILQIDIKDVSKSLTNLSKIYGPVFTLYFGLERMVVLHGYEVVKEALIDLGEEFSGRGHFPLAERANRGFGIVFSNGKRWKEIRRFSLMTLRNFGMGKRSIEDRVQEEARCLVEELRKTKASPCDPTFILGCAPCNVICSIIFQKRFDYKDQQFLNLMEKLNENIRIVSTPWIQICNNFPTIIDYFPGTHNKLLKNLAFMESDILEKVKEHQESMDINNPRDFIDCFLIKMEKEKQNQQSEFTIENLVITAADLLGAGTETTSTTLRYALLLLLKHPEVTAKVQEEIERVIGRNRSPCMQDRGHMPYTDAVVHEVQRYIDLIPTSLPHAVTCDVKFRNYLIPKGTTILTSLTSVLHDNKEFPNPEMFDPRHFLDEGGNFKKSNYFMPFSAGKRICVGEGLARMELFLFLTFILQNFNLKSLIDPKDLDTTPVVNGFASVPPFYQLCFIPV

Cytochrome P450 3A4 = Cytochrome P450 3A4 (Homo sapiens, UniProt P08684); assay: Activation of CYP3A4 (unknown origin) using midazolam; assay type: ADME
Cytochrome P450 3A4, sequence (P08684 whole entry): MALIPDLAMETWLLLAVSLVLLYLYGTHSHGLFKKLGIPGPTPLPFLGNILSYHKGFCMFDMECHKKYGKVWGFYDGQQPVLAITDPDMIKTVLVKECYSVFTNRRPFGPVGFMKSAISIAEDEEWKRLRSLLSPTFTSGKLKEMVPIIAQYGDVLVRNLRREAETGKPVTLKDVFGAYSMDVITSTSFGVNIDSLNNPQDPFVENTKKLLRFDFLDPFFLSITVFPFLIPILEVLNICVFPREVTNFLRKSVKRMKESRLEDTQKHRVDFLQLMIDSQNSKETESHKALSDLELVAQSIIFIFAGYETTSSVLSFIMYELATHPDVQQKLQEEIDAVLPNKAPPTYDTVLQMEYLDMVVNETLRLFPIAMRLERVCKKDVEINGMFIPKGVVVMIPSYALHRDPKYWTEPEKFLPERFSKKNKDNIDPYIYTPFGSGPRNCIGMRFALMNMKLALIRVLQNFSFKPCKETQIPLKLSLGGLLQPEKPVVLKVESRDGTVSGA

[12] = target: Voltage-gated inwardly rectifying potassium channel KCNH2 (Homo sapiens, UniProt Q12809); assay: Inhibition of human ERG by receptor binding assay
Voltage-gated inwardly rectifying potassium channel KCNH2, sequence (Q12809 whole entry): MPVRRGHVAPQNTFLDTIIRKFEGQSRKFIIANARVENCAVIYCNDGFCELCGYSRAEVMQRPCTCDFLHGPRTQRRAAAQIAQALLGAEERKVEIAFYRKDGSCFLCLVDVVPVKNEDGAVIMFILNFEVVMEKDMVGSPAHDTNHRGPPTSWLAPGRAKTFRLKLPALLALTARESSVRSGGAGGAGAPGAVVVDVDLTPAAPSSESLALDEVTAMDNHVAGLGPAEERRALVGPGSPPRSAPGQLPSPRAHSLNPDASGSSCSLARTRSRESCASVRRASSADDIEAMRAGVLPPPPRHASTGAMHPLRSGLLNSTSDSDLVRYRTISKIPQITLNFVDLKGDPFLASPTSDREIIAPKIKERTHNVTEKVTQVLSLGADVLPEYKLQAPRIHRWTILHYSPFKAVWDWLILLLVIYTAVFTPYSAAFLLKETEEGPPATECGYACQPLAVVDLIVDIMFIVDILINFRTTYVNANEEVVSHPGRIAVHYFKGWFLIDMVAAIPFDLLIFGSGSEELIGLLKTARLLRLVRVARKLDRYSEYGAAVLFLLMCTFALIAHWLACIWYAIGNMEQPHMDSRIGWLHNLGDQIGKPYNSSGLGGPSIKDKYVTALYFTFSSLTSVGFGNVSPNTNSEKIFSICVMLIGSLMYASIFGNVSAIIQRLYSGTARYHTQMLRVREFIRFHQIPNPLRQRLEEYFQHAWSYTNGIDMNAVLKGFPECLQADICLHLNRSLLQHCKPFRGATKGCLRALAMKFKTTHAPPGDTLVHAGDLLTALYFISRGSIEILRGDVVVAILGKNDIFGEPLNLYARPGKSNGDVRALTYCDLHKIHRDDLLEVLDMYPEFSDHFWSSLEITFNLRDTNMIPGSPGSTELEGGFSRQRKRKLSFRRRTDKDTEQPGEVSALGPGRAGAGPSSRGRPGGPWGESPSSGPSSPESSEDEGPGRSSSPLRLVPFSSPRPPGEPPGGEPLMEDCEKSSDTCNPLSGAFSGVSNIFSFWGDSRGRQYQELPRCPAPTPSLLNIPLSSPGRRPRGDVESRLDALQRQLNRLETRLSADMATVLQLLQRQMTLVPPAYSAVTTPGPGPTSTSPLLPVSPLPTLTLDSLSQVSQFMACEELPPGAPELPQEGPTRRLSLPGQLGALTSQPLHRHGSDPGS
Outline: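 Receptor binding on human hERG channel; IC50 reported.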

[13] = Ratio of drug concentration in brain to plasma of mouse at 30 mg/kg, po measured after 4 hrs by LC/MS/MS method; assay type: ADME, organism-based; conditions: read-out: BPR; outline: as §1
[14] = Metabolic stability in dog liver microsomes assessed as compound metabolism at 1 uM incubated for 15 mins; assay type: ADME, Canis lupus familiaris, Microsome; conditions: read-out: Drug metabolism; outline: as §2
Cytochrome P450 2C9 = Cytochrome P450 2C9 (Homo sapiens, UniProt P11712); assay: Inhibition of CYP2C9 (unknown origin); assay type: ADME
Cytochrome P450 2C9, sequence (P11712 whole entry): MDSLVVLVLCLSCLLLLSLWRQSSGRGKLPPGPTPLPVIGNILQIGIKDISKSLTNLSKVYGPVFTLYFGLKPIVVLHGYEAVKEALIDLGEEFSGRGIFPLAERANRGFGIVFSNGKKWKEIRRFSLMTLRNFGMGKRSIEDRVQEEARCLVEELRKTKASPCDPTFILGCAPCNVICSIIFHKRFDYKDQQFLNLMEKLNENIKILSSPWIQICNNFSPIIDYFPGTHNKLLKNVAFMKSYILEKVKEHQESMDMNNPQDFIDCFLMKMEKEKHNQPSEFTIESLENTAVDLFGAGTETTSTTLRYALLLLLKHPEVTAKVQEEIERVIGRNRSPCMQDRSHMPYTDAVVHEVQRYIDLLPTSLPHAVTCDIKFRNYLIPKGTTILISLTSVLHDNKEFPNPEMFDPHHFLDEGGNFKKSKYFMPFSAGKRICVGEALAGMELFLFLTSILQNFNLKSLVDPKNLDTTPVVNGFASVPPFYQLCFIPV

hERG (KCNH2) = hERG (KCNH2) (Homo sapiens, UniProt Q12809); assay: Inhibition of human ERG assessed as inhibition of IKr current at 3 uM by patch express assay
hERG (KCNH2), sequence (Q12809 whole entry): as the sequence (Q12809 whole entry) above
Outline: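 Human ERG: percent inhibition of IKr current at 3 μM.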

[15] = Metabolic stability in mouse liver microsomes assessed as compound metabolism at 1 uM incubated for 15 mins; assay type: ADME, Microsome; conditions: read-out: Drug metabolism; outline: as §2

IC50 [1] [nM] | IC50 (Gamma-secretase) [nM] | concentration at 4 h [3] [µM] | concentration at 4 h [5] [µM] | Structure (SMILES) | Activity (Mus musculus [6]) [%] | inhibition in vivo at 30 mg/kg (Mus musculus [7]) [%] | further results
85 | 110 |  |  | COCc1ccccc1[C@@H]1OCCn2cc(-c3cc4c(OC)c(C#N)ccc4[nH]3)nc21 |  |  | 
339 | 219 |  |  | COc1c(C#N)ccc2[nH]c(-c3cn4c(n3)C(C(C)c3ccc(F)cc3)OCC4)cc12 (stereo unspecified) |  |  | 
46 |  |  |  | Cc1cn(-c2ccc3[nH]c(-c4nc5n(n4)CCCC5c4ccccc4C(F)(F)F)cc3c2)cn1 (stereo unspecified) |  |  | 
186 | 117 |  |  | N#Cc1ccc2[nH]c(-c3nc4n(n3)CCCC4c3ccccc3C(F)(F)F)cc2c1 (racemic) |  |  | 
251 | 347 |  |  | COc1c(C#N)ccc2[nH]c(-c3cn4c(n3)[C@@H](c3ccccc3C(F)(F)F)OCC4)cc12 |  |  | 
41 | 72 |  |  | COc1c(C#N)ccc2[nH]c(-c3nc4n(n3)CCOC4c3ccccc3C(F)(F)F)cc12 (racemic) |  |  | 
1670 |  |  |  | N#Cc1ccc(Nc2nc(Cc3c(Cl)cccc3Cl)cc(NCC(O)c3ccccc3)n2)cc1 (stereo unspecified) |  |  | Activity [2]: 244%
7 |  |  |  | COc1nc(Nc2cccc3c2nc(-c2cccc(C(F)(F)F)c2)n3C)ccc1-n1cnc(C)c1 |  |  | 
 | 22 |  |  | COc1c(C#N)ccc2[nH]c(-c3cn4c(n3)C(c3ccccc3Cl)CC(C)(O)C4)cc12 (stereo unspecified) |  |  | 
> 10000 |  |  |  | COc1cc(Nc2cccn3cc(-c4ccc(F)cc4)nc23)ccc1C#N |  |  | 
 | 17 |  |  | COc1c(C#N)ccc2[nH]c(-c3cn4c(n3)[C@H](c3ccccc3Cl)O[C@H](C)C4)cc12 |  |  | 
107 | 98 |  |  | COc1c(C#N)ccc2[nH]c(-c3nc4n(n3)CCO[C@H]4c3cc(C(F)(F)F)ccc3F)cc12 |  |  | 
11 |  |  |  | COc1nc(/C=C/c2nc3n(n2)CCC[C@H]3c2ccccc2C(F)(F)F)ccc1-n1cnc(C)c1 [E-2212] |  |  | 
19 | 18 | 8.4 | 16.4 | COc1c(C#N)ccc2[nH]c(-c3cn4c(n3)[C@H](c3ccccc3C(F)(F)F)OCC4)cc12 (single isomer, unassigned) | 10 | 73 | Fu [4]: 0.21%; Drug uptake(free) [8]: 0.034 µM
28 | 25 | 0.75 | 0.69 | COc1c(C#N)ccc2[nH]c(-c3nc4n(n3)CCCC4c3ccc(F)cc3C)cc12 (racemic) | -9 | 45 | 
 | 66 |  |  | COc1c(C#N)ccc2[nH]c(-c3cn4c(n3)[C@H](c3ccccc3Cl)O[C@@H](C)C4)cc12 |  |  | 
42 | 45 | 5.4 | 10.5 | COc1c(C#N)ccc2[nH]c(-c3nc4n(n3)CCO[C@H]4c3ccccc3C(F)(F)F)cc12 | 39 | 46 | 
780 |  |  |  | CCc1cc(CCC#N)ccc1N1CCc2c(C)nc(Nc3ccc(C#N)cc3)nc21 |  |  | Activity [2]: 240%
36 to 38 | 36 |  |  | COc1c(C#N)ccc2[nH]c(-c3nc4n(n3)CCCC4c3ccccc3C(F)(F)F)cc12 (racemic) |  |  | 

IC50 [1] [nM] | IC50 (Gamma-secretase) [nM] | concentration at 4 h [3] [µM] | concentration at 4 h [5] [µM] | Structure (SMILES) | Activity (Mus musculus [6]) [%] | inhibition in vivo at 30 mg/kg (Mus musculus [7]) [%] | further results
50 | 112 | 4.5 | 1.9 | COc1c(C#N)ccc2[nH]c(-c3cn4c(n3)C(c3ccc(F)cc3C)CCC4)cc12 (racemic) | 17 | 51 | 
 | 39 |  |  | COc1c(C#N)ccc2[nH]c(-c3cn4c(n3)C(c3ccccc3Cl)CC(O)(CO)C4)cc12 (stereo unspecified) |  |  | 
 | 15 |  |  | COc1c(C#N)ccc2[nH]c(-c3cn4c(n3)[C@H](c3ccccc3Cl)C[C@@H](C)C4)cc12 (racemic) |  |  | 
275 |  |  |  | COc1cc(/C=C/c2nc3n(n2)CCC[C@H]3c2ccccc2C(F)(F)F)ccc1C#N |  |  | 
74 | 41 | 10.6 | 16.3 | COc1c(C#N)ccc2[nH]c(-c3cn4c(n3)[C@H](c3cc(C(F)(F)F)ccc3F)OCC4)cc12 | 41 | 35 | 
85 |  |  |  | Cc1cn(-c2ccc3[nH]c(-c4nc(-c5cccc(C(F)(F)F)c5)n(C)n4)cc3c2)cn1 |  |  | 
182 |  |  |  | COc1cc(Nc2cccn3cc(-c4ccc(F)cc4)nc23)ccc1-n1cnc(C)c1 |  |  | 
49 | 19 | 17.8 | 14 | COc1nc(-c2nc(Nc3cc(F)cc(C(F)(F)F)c3)n(C)n2)ccc1-n1cnc(C)c1 | 53 | 55 | logP [9]: 4.24; solubility kinetic [10]: 39 µM (≈ 17.4 µg/mL); metabolised at 0.25 h, 1 µM [11]: 4%; IC50 (Cytochrome P450 2D6): 16000 nM; IC50 (Cytochrome P450 2C19): 22100 nM; Activity (Cytochrome P450 3A4): Active; IC50 [12]: > 10000 nM; Fu [4]: 0.5%; Kp at 4 h [13]: 0.8; metabolised at 0.25 h, 1 µM [14]: 10%; IC50 (Cytochrome P450 2C9): 12300 nM; inhibition at 3 µM (hERG (KCNH2)): 52%; metabolised at 0.25 h, 1 µM [15]: 0%; Drug uptake(free) [8]: 0.069 µM
166 | 107 |  |  | COc1cc2[nH]c(-c3nc4n(n3)CCCC4c3ccccc3C(F)(F)F)cc2cc1C#N (racemic) |  |  | 
16 | 23 | 9.2 | 6.9 | COc1c(C#N)ccc2[nH]c(-c3cn4c(n3)[C@H](c3ccc(F)cc3C)OCC4)cc12 | 122 | 45 | Fu [4]: 0.23%; Drug uptake(free) [8]: 0.016 µM
19 | 31 | 2.5 | 5.5 | COc1c(C#N)ccc2[nH]c(-c3nc4n(n3)CCO[C@H]4c3cccc(F)c3C)cc12 | 60 | 33 | Fu [4]: 0.17%; Drug uptake(free) [8]: 0.009 µM
680 |  |  |  | N#CCCNc1cc(Cc2c(Cl)cccc2Cl)nc(Nc2ccc(C#N)cc2)n1 |  |  | Activity [2]: 242%
8500 | 3980 |  |  | N#Cc1ccc2cc(-c3nc4n(n3)CCCC4c3ccccc3C(F)(F)F)[nH]c2c1 (racemic) |  |  | 
42 | 36 | 11.3 | 18.7 | COc1c(C#N)ccc2[nH]c(-c3cn4c(n3)[C@H](c3c(F)cccc3C(F)(F)F)OCC4)cc12 | 136 | 40 | 
34 | 32 | 1.52 | 1.71 | COc1c(C#N)ccc2[nH]c(-c3nc4n(n3)CCO[C@H]4c3ccc(F)cc3C)cc12 | -12 | 5 | 
> 10000 | 4000 |  |  | Cn1c(-c2nc3n(n2)CCCC3c2ccccc2C(F)(F)F)cc2cc(C#N)ccc21 (racemic) |  |  | 
59 | 59 | 1.7 | 9.6 | COc1c(C#N)ccc2[nH]c(-c3nc4n(n3)CCO[C@H]4c3cccc(F)c3C(F)(F)F)cc12 | 19 | 2 | Fu [4]: 0.09%; Drug uptake(free) [8]: 0.009 µM
23 | 26 | 8.3 | 23.8 | COc1c(C#N)ccc2[nH]c(-c3cn4c(n3)[C@H](c3ccccc3Cl)OCC4)cc12 | 61 | 60 | Fu [4]: 0.47%; Drug uptake(free) [8]: 0.112 µM
295 | 603 |  |  | COc1c(C#N)ccc2[nH]c(-c3nc4n(n3)CCO[C@@H]4c3ccccc3C(F)(F)F)cc12 |  |  | 

Source: ChEMBL document CHEMBL4387734, “Design and synthesis of a novel series of cyanoindole derivatives as potent γ-secretase modulators” (Bioorg Med Chem Lett, 2019)
